The text below walks through data of ChEMBL document CHEMBL1157743, “Mitotic arrest induced by a novel family of DNA topoisomerase II inhibitors” (J Med Chem, 2010).

In data set [1] the test system is HBL-100. The data set can be described thus: Antiproliferative activity against human HBL100 cells after 48 hrs by SRB assay. It counts as functional. As to conditions: HBL-100, 48 h. Put shortly: (§1)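 Human solid tumor lines and three immortalized nontumor lines in culture, exposed to the test agent. Read-out is growth inhibition, reported as GI50 (μM).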
Data set [2] concerns SW1573. The data set can be described thus: Antiproliferative activity against human SW1573 cells after 48 hrs by SRB assay. It counts as functional. As to conditions: SW1573, 48 h. The method in brief:
as §1

For data set [3], the system named is HeLa. The data set can be described thus: Antiproliferative activity against human HeLa cells after 48 hrs by SRB assay. The data set is classed as functional. The method in brief:
as §1
In general terms: The SRB assay estimates cell density from bound dye.

Data set [4] concerns T47D. The data set can be described thus: Antiproliferative activity against human T47D cells after 48 hrs by SRB assay. It counts as functional. The method in brief: as §1
In data set [5] the test system is WiDr. The data set can be described thus: Antiproliferative activity against human WiDr cells after 48 hrs by SRB assay. It counts as functional. The method in brief:
as §1

The nature of data set [6]: Antiproliferative activity against human HS27 cells after 48 hrs by SRB assay. The data set is classed as cell-based. The method in brief: as §1
The nature of data set [7]: Antiproliferative activity against human MCF10A cells after 48 hrs by SRB assay. It counts as cell-based, MCF-10A. Put shortly: as §1
Data set [8] concerns SW1573. The data set can be described thus: Cell cycle arrest in human SW1573 cells assessed as accumulation of cells in G2/M phase after 24 hrs by flow cytometry. It counts as functional, cell-based. Put shortly: (§2)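 Flow cytometry of DNA content, giving the G0/G1, S, G2/M and sub-G1 fractions. Cells treated for 24 h at three doses alongside untreated controls. Values are means of at least two experiments.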
On the technique in general: A flow cytometer gives signals particle by particle.

The test system of data set [9] is HBL-100. The data set can be described thus: Cell cycle arrest in human HBL100 cells assessed as accumulation of cells in G2/M phase after 24 hrs by flow cytometry. It counts as functional, cell-based. Put shortly: as §2
The subject of data set [10] is HeLa. The data set can be described thus: Cell cycle arrest in human HeLa cells assessed as accumulation of cells in G2/M phase after 24 hrs by flow cytometry. It counts as functional, cell-based. Put shortly: as §2
Data set [11] concerns T47D. The data set can be described thus: Cell cycle arrest in human T47D cells assessed as accumulation of cells in G2/M phase after 24 hrs by flow cytometry. The data set is classed as functional, cell-based. The method in brief:
as §2

In data set [12] the test system is WiDr. The data set can be described thus: Cell cycle arrest in human WiDr cells assessed as accumulation of cells in G2/M phase after 24 hrs by flow cytometry. The data set is classed as functional, cell-based. The method in brief: as §2
For data set [13], the system named is HBL-100. The data set can be described thus: Induction of apoptosis in human HBL100 cells assessed as early apoptotic cells at 2 uM after 24 hrs by annexin V/Pi staining technique. The data set is classed as functional.
Data set [14] relates to HBL-100. The data set can be described thus: Induction of apoptosis in human HBL100 cells assessed as late apoptotic cells at 2 uM after 24 hrs by annexin V/Pi staining technique. It counts as functional.
The subject of data set [15] is HBL-100. The data set can be described thus: Induction of apoptosis in human HBL100 cells assessed as early apoptotic cells at 4 uM after 24 hrs by annexin V/Pi staining technique. It counts as functional.
In data set [16] the test system is HBL-100. The data set can be described thus: Induction of apoptosis in human HBL100 cells assessed as late apoptotic cells at 4 uM after 24 hrs by annexin V/Pi staining technique. It counts as functional.
In data set [17] the test system is HeLa. The data set can be described thus: Induction of apoptosis in human HeLa cells assessed as early apoptotic cells at 6 uM after 24 hrs by annexin V/Pi staining technique. The data set is classed as functional.
Data set [18] relates to HeLa. The data set can be described thus: Induction of apoptosis in human HeLa cells assessed as late apoptotic cells at 6 uM after 24 hrs by annexin V/Pi staining technique. It counts as functional.
For data set [19], the system named is HeLa. The data set can be described thus: Induction of apoptosis in human HeLa cells assessed as early apoptotic cells at 8 uM after 24 hrs by annexin V/Pi staining technique. It counts as functional.
The subject of data set [20] is HeLa. The data set can be described thus: Induction of apoptosis in human HeLa cells assessed as late apoptotic cells at 8 uM after 24 hrs by annexin V/Pi staining technique. The data set is classed as functional.
Data set [21] has as its system T47D. The data set can be described thus: Induction of apoptosis in human T47D cells assessed as early apoptotic cells at 6 uM after 24 hrs by annexin V/Pi staining technique. The data set is classed as functional.
For data set [22], the system named is T47D. The data set can be described thus: Induction of apoptosis in human T47D cells assessed as late apoptotic cells at 6 uM after 24 hrs by annexin V/Pi staining technique. The data set is classed as functional.
Data set [23] relates to T47D. The data set can be described thus: Induction of apoptosis in human T47D cells assessed as early apoptotic cells at 8 uM after 24 hrs by annexin V/Pi staining technique. It counts as functional.
Data set [24] concerns T47D. The data set can be described thus: Induction of apoptosis in human T47D cells assessed as late apoptotic cells at 8 uM after 24 hrs by annexin V/Pi staining technique. It counts as functional.
Data set [25] concerns WiDr. The data set can be described thus: Induction of apoptosis in human WiDr cells assessed as early apoptotic cells at 6 uM after 24 hrs by annexin V/Pi staining technique. It counts as functional.
Data set [26] concerns WiDr. The data set can be described thus: Induction of apoptosis in human WiDr cells assessed as late apoptotic cells at 6 uM after 24 hrs by annexin V/Pi staining technique. It counts as functional.
Data set [27] has as its system WiDr. The data set can be described thus: Induction of apoptosis in human WiDr cells assessed as early apoptotic cells at 8 uM after 24 hrs by annexin V/Pi staining technique. It counts as functional.
The subject of data set [28] is WiDr. The data set can be described thus: Induction of apoptosis in human WiDr cells assessed as late apoptotic cells at 8 uM after 24 hrs by annexin V/Pi staining technique. The data set is classed as functional.
In data set [29] the test system is HeLa. The data set can be described thus: Induction of DNA damage in human HeLa cells assessed as phosphorylation of ChK2 at 7.5 uM after 24 hrs by immunoblotting. The data set is classed as functional, cell-based. The method in brief:
(§3)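 HeLa cells exposed at 7.5 μM, sampled at 3, 6, 12 and 24 h. Protein extracts probed by Western blot for phospho-Chk2, phospho-H2AX and cyclin B1. Phospho-histone H3 Ser10 detected with a phospho-specific antibody. Includes a positive-control lane.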
Background: Immunoblotting shows a protein as a band on a membrane.

The test system of data set [30] is HeLa. The data set can be described thus: Induction of DNA damage in human HeLa cells assessed as phosphorylation of H2AX at 7.5 uM after 24 hrs by immunoblotting. The data set is classed as functional, cell-based. The method in brief:
as §3

In data set [31] the test system is HeLa. The data set can be described thus: Induction of DNA damage in human HeLa cells assessed as expression of cyclin B1 uM after 24 hrs by immunoblotting. The data set is classed as functional, cell-based. Put shortly: as §3
For data set [32], the target named is DNA topoisomerase 2-alpha (Homo sapiens) (UniProt P11388). The data set can be described thus: Inhibition of human topoisomerase 2 alpha assessed as inhibition of decatenation of KDNA at 100 uM after 30 to 60 mins by gel electrophoresis with ethidium bromide relative to control. Put shortly: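 Decatenation assay: purified TOP2 incubated with kinetoplast DNA. Released minicircles (nicked, supercoiled and relaxed forms) resolved by agarose gel electrophoresis. Compared with lanes without enzyme and with enzyme alone, plus reference TOP2 inhibitors.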
Sequence of DNA topoisomerase 2-alpha (Homo sapiens) (P11388 whole entry): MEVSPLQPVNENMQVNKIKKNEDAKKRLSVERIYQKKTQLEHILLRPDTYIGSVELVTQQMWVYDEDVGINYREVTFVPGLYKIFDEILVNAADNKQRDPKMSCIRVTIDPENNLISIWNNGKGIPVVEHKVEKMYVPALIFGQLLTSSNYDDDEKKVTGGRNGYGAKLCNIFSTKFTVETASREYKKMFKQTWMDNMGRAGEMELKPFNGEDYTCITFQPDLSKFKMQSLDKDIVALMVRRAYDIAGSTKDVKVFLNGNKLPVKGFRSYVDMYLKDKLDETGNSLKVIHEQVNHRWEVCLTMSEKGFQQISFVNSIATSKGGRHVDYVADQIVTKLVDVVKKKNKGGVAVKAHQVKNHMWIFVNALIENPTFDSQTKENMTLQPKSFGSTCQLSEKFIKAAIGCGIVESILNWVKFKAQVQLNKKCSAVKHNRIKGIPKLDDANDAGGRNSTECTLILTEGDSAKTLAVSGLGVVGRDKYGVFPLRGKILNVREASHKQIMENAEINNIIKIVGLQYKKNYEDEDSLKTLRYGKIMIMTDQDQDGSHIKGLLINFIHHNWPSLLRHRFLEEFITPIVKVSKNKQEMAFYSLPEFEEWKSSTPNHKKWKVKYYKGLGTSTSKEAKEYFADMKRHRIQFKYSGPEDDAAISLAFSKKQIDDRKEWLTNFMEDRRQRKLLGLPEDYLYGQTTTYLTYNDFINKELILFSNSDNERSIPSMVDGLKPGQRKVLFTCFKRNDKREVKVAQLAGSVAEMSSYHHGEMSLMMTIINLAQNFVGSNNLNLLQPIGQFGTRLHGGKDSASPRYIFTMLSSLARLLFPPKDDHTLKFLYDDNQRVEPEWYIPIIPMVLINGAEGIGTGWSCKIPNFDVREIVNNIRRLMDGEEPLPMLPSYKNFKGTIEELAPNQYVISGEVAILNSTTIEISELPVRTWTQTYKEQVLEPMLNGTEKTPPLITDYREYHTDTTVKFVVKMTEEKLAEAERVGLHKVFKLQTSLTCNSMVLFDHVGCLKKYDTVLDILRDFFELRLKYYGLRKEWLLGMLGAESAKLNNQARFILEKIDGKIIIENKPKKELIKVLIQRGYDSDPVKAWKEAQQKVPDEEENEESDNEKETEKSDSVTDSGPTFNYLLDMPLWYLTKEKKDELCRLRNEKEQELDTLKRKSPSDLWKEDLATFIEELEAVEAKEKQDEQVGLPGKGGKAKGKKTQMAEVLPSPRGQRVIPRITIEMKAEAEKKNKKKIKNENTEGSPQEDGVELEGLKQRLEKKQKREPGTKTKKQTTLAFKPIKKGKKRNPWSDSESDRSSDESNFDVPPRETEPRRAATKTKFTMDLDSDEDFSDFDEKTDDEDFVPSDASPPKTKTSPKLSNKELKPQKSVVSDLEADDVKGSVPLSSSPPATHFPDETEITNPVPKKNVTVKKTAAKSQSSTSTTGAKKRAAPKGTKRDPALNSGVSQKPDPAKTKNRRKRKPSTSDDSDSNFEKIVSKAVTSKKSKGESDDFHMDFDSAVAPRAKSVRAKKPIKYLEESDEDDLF

Data set [33] has the same target. The data set can be described thus: Inhibition of human topoisomerase 2 alpha assessed as inhibition of relaxation of SC plasmid pHOT1 at 100 uM after 30 to 60 mins by gel electrophoresis relative to control. The method in brief:
(§4)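 Purified TOP2 incubated with negatively supercoiled plasmid pHOT1. Supercoiled, nicked and relaxed topoisomers separated by agarose gel electrophoresis. Compared with lanes without enzyme and with enzyme alone.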

Data set [34] has the same target. The data set can be described thus: Inhibition of human topoisomerase 2 alpha assessed as inhibition of relaxation of Rel plasmid pHOT1 at 100 uM after 30 to 60 mins by gel electrophoresis relative to control. The method in brief: as §4
Data set [35] has the same target. The data set can be described thus: Inhibition of human topoisomerase 2 alpha assessed as inhibition of relaxation of NcK plasmid pHOT1 at 100 uM after 30 to 60 mins by gel electrophoresis relative to control. Put shortly:
as §4

The target is the same in data set [36]. The data set can be described thus: Inhibition of human topoisomerase 2 alpha assessed as inhibition of formation of Lin form of plasmid pHOT1 at 100 uM after 30 to 60 mins by gel electrophoresis inthe presence of exsess of ethidium bromide relative to control. The method in brief: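 Cleavage-complex assay: purified TOP2 incubated with plasmid pHOT1. Agarose gel electrophoresis detects the linear (Lin) DNA form produced by trapped enzyme-cut intermediates.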

Data set [37] deals with hTERT-HPNE (Homo sapiens). The data set can be described thus: Antiproliferative activity against hTERT-HPNE cells after 48 hrs by SRB assay.

Molecules are shown by their SMILES. Activity calls are given as the source filed them. No cut-off for these calls is given here.

By GI50 is commonly meant the concentration giving 50% growth inhibition. Low values mean greater sensitivity of the cells, high ones lower sensitivity of the cells. As to `COC(=O)C#CC(O/C=C/C(=O)OC)C1CC1` (stereo unspecified), the figures for the GI50 in data set [1] and in [2] were 250 nM and 1800 nM, respectively.

Turning to `C#CC(O/C=C/C(=O)OC)c1ccccc1` (stereo unspecified), the GI50 in data set [1] is 26000 nM; in data set [2], 31000 nM.

Take `CCOC(=O)C#CC(O/C=C/C(=O)OC)C(C)C` (stereo unspecified): the figures for the GI50 in data set [1] and in data set [2] were 880 nM and 960 nM, respectively.

Turning to `CCC(C#CC(=O)OC)O/C=C/C(=O)OC` (stereo unspecified), the GI50 was determined as 320 nM in [1] and 540 nM in [2].

In the case of `CCCCCCC(C#CC(=O)OC)O/C=C/C(=O)OC` (stereo unspecified), the values for the GI50 in [1] and in data set [2] were 2500 nM and 3300 nM, respectively.

As for `CCCCC(C#CC(=O)OC)O/C=C/C(=O)OC` (stereo unspecified), the 50% growth inhibitory concentration (GI50) in [1] worked out at 250 nM; in data set [3], 2800 nM; in [2], 240 nM; in [4], 3800 nM; in [5] it was 3100 nM. Also, the GI50 at 48 h in data set [6] is 1900 nM; in [7], 34000 nM; in data set [37] it was 1300 nM. In addition, the Activity result is “Dose-dependent effect” in [8]; “Dose-dependent effect” in [9]; “Dose-dependent effect” in data set [10]; “Dose-dependent effect” in [11]; “Dose-dependent effect” in data set [12]; 6.7% in [13]. The Activity in [14] stood at 12%; in data set [15], 5.3%; in data set [16], 12%; in data set [17], 8.7%; in data set [18] it was 9%; in data set [19], 10%. Moreover, the Activity in data set [20] is listed as 11%; in data set [21], 12%; in [22] it was 24%; in [23] it was 11%; in [24], 19%; in data set [25] it was 12%. Also, the Activity turned out to be 21% in [26], 11% in data set [27] and 28% in data set [28]. Further, the result in [29], in data set [30], in data set [31] and in data set [36] was inactive. For the same molecule, the result in [32], in [33], in data set [34] and in data set [35] was Active.

`CCC(C)C(C#CC(=O)OC)O/C=C/C(=O)OC` (stereo unspecified): the GI50 in [1] amounted to 340 nM; in data set [2], 910 nM.

For the molecule `CCCC(C#CC(=O)OC)O/C=C/C(=O)OC` (stereo unspecified), the GI50 is 270 nM in data set [1] and 320 nM in [2].

For `COC(=O)C#CC(C)O/C=C/C(=O)OC` (stereo unspecified), the results for the GI50 in data set [1] and in data set [2] were 300 nM and 1700 nM, respectively.

Take `COC(=O)C#CC(CC(C)C)O/C=C/C(=O)OC` (stereo unspecified): the results for the GI50 in data set [1] and in [2] were 330 nM and 380 nM, respectively.

For the molecule `CCCCCCC(C#CC(=O)O)O/C=C/C(=O)OC` (stereo unspecified), the concentration for 50% growth inhibition (GI50) in [1] and in data set [2] was > 100000 nM in each case.

As for `COC(=O)/C=C/OC(C#CC(=O)O)C(C)(C)C` (stereo unspecified), the GI50 in data set [1] and in data set [2] was > 100000 nM in each case.

As to `CCOC(=O)C#CCO/C=C/C(=O)OC`, the GI50 was found to be 2400 nM in data set [1] and 1800 nM in [2].
